From ChEMBL document CHEMBL1151733, “Pirinixic acid derivatives as novel dual inhibitors of microsomal prostaglandin E2 synthase-1 and 5-lipoxygenase” (J Med Chem, 2008)
The source made the active and inactive calls. The calls are words filed in the database; no cut-off is given here.

target: T1, Prostaglandin G/H synthase 1 (Ovis aries, UniProt P05979); test: Inhibition of ovine COX1; details: not given
T1 sequence (P05979 whole entry): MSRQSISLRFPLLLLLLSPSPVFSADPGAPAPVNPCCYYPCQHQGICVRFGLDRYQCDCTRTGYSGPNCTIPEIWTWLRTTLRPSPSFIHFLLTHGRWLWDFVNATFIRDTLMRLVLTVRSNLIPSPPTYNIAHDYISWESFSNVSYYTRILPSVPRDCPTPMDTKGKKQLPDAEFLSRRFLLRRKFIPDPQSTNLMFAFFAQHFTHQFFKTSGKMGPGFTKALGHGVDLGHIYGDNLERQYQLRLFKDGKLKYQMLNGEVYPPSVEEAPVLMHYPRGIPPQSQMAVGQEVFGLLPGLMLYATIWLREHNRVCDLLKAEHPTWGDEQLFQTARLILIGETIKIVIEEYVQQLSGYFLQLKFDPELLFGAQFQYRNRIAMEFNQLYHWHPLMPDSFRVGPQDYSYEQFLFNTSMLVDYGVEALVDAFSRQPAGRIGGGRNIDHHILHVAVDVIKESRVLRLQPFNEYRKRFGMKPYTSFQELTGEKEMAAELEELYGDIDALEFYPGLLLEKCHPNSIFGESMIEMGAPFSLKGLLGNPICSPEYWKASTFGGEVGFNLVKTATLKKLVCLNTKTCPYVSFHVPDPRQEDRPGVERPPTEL
In short: (§1)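 Ovine COX-1 (50 units) or human recombinant COX-2 (20 units) in 100 mM Tris pH 8 with 5 mM glutathione, 5 µM hemoglobin and 100 µM EDTA. Compound preincubation 5 min at 4 °C, then prewarming 60 s at 37 °C. AA added at 5 µM for COX-1 or 2 µM for COX-2, reacted 5 min at 37 °C. 12-HHT extracted and quantified by HPLC. Mean ± SE, n = 3.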

Compound	IC50
CCCCCCC(Sc1nc(Cl)cc(Nc2cc(C)c(-c3ccccc3)cc2OC)n1)C(=O)O (stereo unspecified)	> 10 µM
CCCCCCC(Sc1nc(Cl)cc(Nc2ccc(-c3ccc(C#N)cc3)cc2)n1)C(=O)O (stereo unspecified)	> 10 µM
CCCCCCC(Sc1nc(Cl)cc(Nc2ccc3ncccc3c2)n1)C(=O)OCC (stereo unspecified)	> 10 µM
CC(C)c1ccc2c(c1)c(SC(C)(C)C)c(CC(C)(C)C(=O)O)n2Cc1ccc(Cl)cc1	> 10 µM
CCCCCCC(Sc1nc(Cl)cc(Nc2ccc(-c3ccccc3)cc2)n1)C(=O)O (stereo unspecified)	> 10 µM

target: T2, Prostaglandin E synthase (Homo sapiens) (UniProt O14684); details: A549, 33 uM
T2 sequence (whole entry): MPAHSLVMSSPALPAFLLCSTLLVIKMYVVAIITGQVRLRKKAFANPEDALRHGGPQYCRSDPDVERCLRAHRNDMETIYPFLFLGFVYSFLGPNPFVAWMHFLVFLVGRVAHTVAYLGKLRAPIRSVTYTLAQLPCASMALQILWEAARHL

Compound	inhibition
CC(C)c1ccc2c(c1)c(SC(C)(C)C)c(CC(C)(C)C(=O)O)n2Cc1ccc(Cl)cc1	63%

target: T3, Prostaglandin G/H synthase 2 (Homo sapiens, UniProt P35354); test: Inhibition of human recombinant COX2; details: not given; in short: as §1
T3 sequence (P35354 whole entry): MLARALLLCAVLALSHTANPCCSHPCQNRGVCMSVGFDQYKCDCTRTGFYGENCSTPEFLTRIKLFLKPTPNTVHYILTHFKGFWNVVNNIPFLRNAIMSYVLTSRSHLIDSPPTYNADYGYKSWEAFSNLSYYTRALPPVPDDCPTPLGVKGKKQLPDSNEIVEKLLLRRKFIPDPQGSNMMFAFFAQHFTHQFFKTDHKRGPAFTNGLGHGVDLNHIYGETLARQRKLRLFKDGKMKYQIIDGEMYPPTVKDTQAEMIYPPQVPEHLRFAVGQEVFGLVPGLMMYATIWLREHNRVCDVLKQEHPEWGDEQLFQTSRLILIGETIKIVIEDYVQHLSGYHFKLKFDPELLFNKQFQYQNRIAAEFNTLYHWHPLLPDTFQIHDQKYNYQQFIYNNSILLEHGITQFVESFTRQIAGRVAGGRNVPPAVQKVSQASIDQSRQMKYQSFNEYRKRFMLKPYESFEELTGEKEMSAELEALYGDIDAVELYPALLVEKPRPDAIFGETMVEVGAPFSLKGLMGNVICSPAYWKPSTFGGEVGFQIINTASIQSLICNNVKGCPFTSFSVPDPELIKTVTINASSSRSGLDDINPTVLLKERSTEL

Compound	IC50
CCCCCCC(Sc1nc(Cl)cc(Nc2cc(C)c(-c3ccccc3)cc2OC)n1)C(=O)O (stereo unspecified)	> 10 µM
CCCCCCC(Sc1nc(Cl)cc(Nc2ccc(-c3ccc(C#N)cc3)cc2)n1)C(=O)O (stereo unspecified)	> 10 µM
CCCCCCC(Sc1nc(Cl)cc(Nc2ccc3ncccc3c2)n1)C(=O)OCC (stereo unspecified)	> 10 µM
CC(C)c1ccc2c(c1)c(SC(C)(C)C)c(CC(C)(C)C(=O)O)n2Cc1ccc(Cl)cc1	> 10 µM
CCCCCCC(Sc1nc(Cl)cc(Nc2ccc(-c3ccccc3)cc2)n1)C(=O)O (stereo unspecified)	> 10 µM

target: T4, Prostaglandin G/H synthase 2 (Homo sapiens) (UniProt P35354); test: Inhibition of human recombinant COX2 assessed as remaining activity at 10 uM relative to control; details: not given; in short: as §1
T4 sequence (whole entry): T3 sequence (P35354 whole entry)

Compound	Activity
CCCCCCC(Sc1nc(Cl)cc(Nc2cc(C)c(-c3ccccc3)cc2OC)n1)C(=O)O (stereo unspecified)	53.7%
CCCCCCC(Sc1nc(Cl)cc(Nc2ccc(-c3ccc(C#N)cc3)cc2)n1)C(=O)O (stereo unspecified)	61.2%
CCCCCCC(Sc1nc(Cl)cc(Nc2ccc3ncccc3c2)n1)C(=O)OCC (stereo unspecified)	61.7%
CCCCCCC(Sc1nc(Cl)cc(Nc2ccc(-c3ccccc3)cc2)n1)C(=O)O (stereo unspecified)	57.1%

target: T5, Prostaglandin G/H synthase 1 (Ovis aries) (UniProt P05979); test: Inhibition of ovine COX1 assessed as remaining activity at 10 uM relative to control; details: not given; in short: as §1
T5 sequence (whole entry): T1 sequence (P05979 whole entry)

Compound	Activity
COc1ccc2c(c1)c(CC(=O)O)c(C)n2C(=O)c1ccc(Cl)cc1	19%
CCCCCCC(Sc1nc(Cl)cc(Nc2cc(C)c(-c3ccccc3)cc2OC)n1)C(=O)O (stereo unspecified)	71.2%
CCCCCCC(Sc1nc(Cl)cc(Nc2ccc(-c3ccc(C#N)cc3)cc2)n1)C(=O)O (stereo unspecified)	66%
CCCCCCC(Sc1nc(Cl)cc(Nc2ccc3ncccc3c2)n1)C(=O)OCC (stereo unspecified)	69.5%
CCCCCCC(Sc1nc(Cl)cc(Nc2ccc(-c3ccccc3)cc2)n1)C(=O)O (stereo unspecified)	52.3%

target: T6, Polyunsaturated fatty acid 5-lipoxygenase (Homo sapiens, UniProt P09917); test: Inhibition of 5-LO in PMNL cells; type: cell-based; details: not given
T6 sequence (P09917 whole entry): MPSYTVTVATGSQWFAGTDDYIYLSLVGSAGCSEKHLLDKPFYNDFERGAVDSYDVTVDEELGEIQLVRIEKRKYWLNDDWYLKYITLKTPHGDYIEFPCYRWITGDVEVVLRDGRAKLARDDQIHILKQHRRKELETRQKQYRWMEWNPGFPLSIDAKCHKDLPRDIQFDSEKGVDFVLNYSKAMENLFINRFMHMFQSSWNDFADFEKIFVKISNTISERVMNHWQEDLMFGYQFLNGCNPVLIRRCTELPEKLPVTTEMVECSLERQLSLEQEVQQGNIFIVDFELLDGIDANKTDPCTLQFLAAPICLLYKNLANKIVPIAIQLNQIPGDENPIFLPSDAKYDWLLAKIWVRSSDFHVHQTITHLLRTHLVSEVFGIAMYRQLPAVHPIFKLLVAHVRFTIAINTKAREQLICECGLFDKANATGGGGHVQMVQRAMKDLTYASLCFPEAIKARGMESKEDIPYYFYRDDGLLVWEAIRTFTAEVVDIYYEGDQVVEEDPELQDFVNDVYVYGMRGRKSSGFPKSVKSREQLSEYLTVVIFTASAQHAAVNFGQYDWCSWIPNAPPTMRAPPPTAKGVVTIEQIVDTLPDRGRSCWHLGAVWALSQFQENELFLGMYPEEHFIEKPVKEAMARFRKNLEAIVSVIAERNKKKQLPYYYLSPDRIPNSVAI
In short: (§2)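 Freshly isolated human PMNL from leukocyte concentrates of healthy donors, 5 × 10⁶ cells/mL in PBS pH 7.4 with 1 mg/mL glucose and 1 mM CaCl₂. Preincubated with compound 15 min at RT, then stimulated with 2.5 µM A23187 plus 20 µM AA for 10 min at 37 °C. Stopped with methanol; LTB₄, its all-trans isomers and 5-H(P)ETE quantified by HPLC with PGB₁ internal standard.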

Compound	IC50
CCCCCCC(Sc1nc(Cl)cc(Nc2cc(C)c(-c3ccccc3)cc2OC)n1)C(=O)O (stereo unspecified)	0.5 µM
CCCCCCC(Sc1nc(Cl)cc(Nc2ccc(-c3ccc(C#N)cc3)cc2)n1)C(=O)O (stereo unspecified)	0.4 µM
CC(C)c1ccc2c(c1)c(SC(C)(C)C)c(CC(C)(C)C(=O)O)n2Cc1ccc(Cl)cc1	0.09 µM
CCCCCCC(Sc1nc(Cl)cc(Nc2ccc(-c3ccccc3)cc2)n1)C(=O)O (stereo unspecified)	0.7 µM

target: T7, Prostaglandin E synthase (Homo sapiens, UniProt O14684); test: Inhibition of PGES1 in human A549 cell microsome assessed as PGE2 formation by cell-free assay; details: not given
T7 sequence (O14684 whole entry): T2 sequence (whole entry)
In short: (§3)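 Microsomes from A549 cells grown with IL-1β (1 ng/mL, 72 h), diluted in 0.1 M potassium phosphate pH 7.4 with 2.5 mM glutathione. Compound or DMSO added 15 min before PGH₂ (20 µM final). Reaction ran 1 min at 4 °C and was stopped with FeCl₂/citric acid. PGE₂ isolated by C18 SPE, then RP-HPLC with UV at 195 nm against 11β-PGE₂ internal standard.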

Compound	IC50
CCCCCCC(Sc1nc(Cl)cc(Nc2cc(C)c(-c3ccccc3)cc2OC)n1)C(=O)O (stereo unspecified)	2.1 µM
CCCCCCC(Sc1nc(Cl)cc(Nc2ccc3ncccc3c2)n1)C(=O)OCC (stereo unspecified)	5.6 µM
CCCCCCC(Sc1nc(Cl)cc(Nc2ccc(-c3ccccc3)cc2)n1)C(=O)O (stereo unspecified)	1.6 µM

target: T6, Polyunsaturated fatty acid 5-lipoxygenase; test: Inhibition of human recombinant 5-LO expressed in Escherichia coli by cell-free assay; details: not given
In short: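 Human 5-LO expressed in E. coli MV1190 (pT3-5LO) at 27 °C, partially purified from the 100000g lysate supernatant. Held in PBS pH 7.4 with 1 mM EDTA and 1 mM ATP with compound for 10 min at 4 °C, warmed 30 s at 37 °C, then started with 2 mM CaCl₂ plus 20 µM AA. After 10 min at 37 °C, stopped with cold methanol; products measured by HPLC.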

Compound	IC50
CCCCCCC(Sc1nc(Cl)cc(Nc2cc(C)c(-c3ccccc3)cc2OC)n1)C(=O)O (stereo unspecified)	2 µM
CCCCCCC(Sc1nc(Cl)cc(Nc2ccc(-c3ccc(C#N)cc3)cc2)n1)C(=O)O (stereo unspecified)	1.5 µM
CCCCCCC(Sc1nc(Cl)cc(Nc2ccc(-c3ccccc3)cc2)n1)C(=O)O (stereo unspecified)	1.5 µM

target: T2, Prostaglandin E synthase (Homo sapiens); test: Inhibition of PGES1 in human A549 cell microsome assessed as PGE2 formation at 10 uM by cell-free assay relative to control; design: scale not given: the % may be the effect or the level left; details: not given; in short: as §3

Compound	Activity
CCCCCCC(Sc1nc(Cl)cc(Nc2cc(C)c(-c3ccccc3)cc2OC)n1)C(=O)O (stereo unspecified)	24.9%
CCCCCCC(Sc1nc(Cl)cc(Nc2ccc(-c3ccc(C#N)cc3)cc2)n1)C(=O)O (stereo unspecified)	26.1%
CCCCCCC(Sc1nc(Cl)cc(Nc2ccc3ncccc3c2)n1)C(=O)OCC (stereo unspecified)	39.1%
CC(C)c1ccc2c(c1)c(SC(C)(C)C)c(CC(C)(C)C(=O)O)n2Cc1ccc(Cl)cc1	26%
CCCCCCC(Sc1nc(Cl)cc(Nc2ccc(-c3ccccc3)cc2)n1)C(=O)O (stereo unspecified)	21.7%

target: T2, Prostaglandin E synthase (Homo sapiens); test: Inhibition of mPGES1 in human A549 cells assessed as inhibition of IL-1-beta-induced PGE2 formation at 5 uM by cell-intact assay; type: cell-based; details: not given
In short: (§4)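 A549 cells stimulated with IL-1β for 72 h; 2 × 10⁶ cells in 0.5 mL PBS with 1 mM CaCl₂, preincubated with compound 10 min at 37 °C. Stimulated with 2.5 µM A23187, 1 µM AA and [³H]AA (18.4 kBq) for 15 min at 37 °C. Supernatant acidified; [³H]PGE₂ separated by SPE/RP-HPLC and counted by scintillation. Vehicle 0.1% DMSO; mean ± SE, n = 3.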

Compound	Activity
Cc1ccc(-c2cc(C(F)(F)F)nn2-c2ccc(S(N)(=O)=O)cc2)cc1	Active

target: T8, Polyunsaturated fatty acid 5-lipoxygenase (Homo sapiens) (UniProt P09917); test: Inhibition of 5-LO in human PMNL cells at 10 uM relative to control; type: cell-based; design: scale not given: the % may be the effect or the level left; details: not given; in short: as §2
T8 sequence (whole entry): T6 sequence (P09917 whole entry)

Compound	Activity
CCCCCCC(Sc1nc(Cl)cc(Nc2cc(C)c(-c3ccccc3)cc2OC)n1)C(=O)O (stereo unspecified)	3.1%
CCCCCCC(Sc1nc(Cl)cc(Nc2ccc(-c3ccc(C#N)cc3)cc2)n1)C(=O)O (stereo unspecified)	2.7%
CC(C)c1ccc2c(c1)c(SC(C)(C)C)c(CC(C)(C)C(=O)O)n2Cc1ccc(Cl)cc1	inactive
CCCCCCC(Sc1nc(Cl)cc(Nc2ccc(-c3ccccc3)cc2)n1)C(=O)O (stereo unspecified)	4.1%

target: T2, Prostaglandin E synthase (Homo sapiens); test: Inhibition of mPGES1 in human A549 cells assessed as inhibition of IL-1-beta-induced PGE2 formation at 10 uM by cell-intact assay; type: cell-based; details: not given; in short: as §4

Compound	Activity
COc1ccc2c(c1)c(CC(=O)O)c(C)n2C(=O)c1ccc(Cl)cc1	Active
